Screening data from PubChem.
Most compounds without a hit are left out; they make up all but 2.1% or so of the library.
Hck-Nef inh = inhibitors of Nef-activated human Hck kinase, primary screen, biochemical, Z-Lyte FRET, 384-well, Hck-YEEI. Tyrosine-protein kinase HCK (Homo sapiens), P08631. Recombinant Hck-YEEI plus Nef, Z-Lyte FRET kinase assay. inhibition, % at 20 µM. 220,000 compounds, 0.68% hits. AID 463187, 2010;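 active = Hck-Nef kinase inhibition above about 50%, limit read from the data; inactive = inhibition below that limit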;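 also: 0% = DMSO with Hck plus Nef and 100% = Hck alone without Nef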
Target sequence (P08631 whole entry, looked up): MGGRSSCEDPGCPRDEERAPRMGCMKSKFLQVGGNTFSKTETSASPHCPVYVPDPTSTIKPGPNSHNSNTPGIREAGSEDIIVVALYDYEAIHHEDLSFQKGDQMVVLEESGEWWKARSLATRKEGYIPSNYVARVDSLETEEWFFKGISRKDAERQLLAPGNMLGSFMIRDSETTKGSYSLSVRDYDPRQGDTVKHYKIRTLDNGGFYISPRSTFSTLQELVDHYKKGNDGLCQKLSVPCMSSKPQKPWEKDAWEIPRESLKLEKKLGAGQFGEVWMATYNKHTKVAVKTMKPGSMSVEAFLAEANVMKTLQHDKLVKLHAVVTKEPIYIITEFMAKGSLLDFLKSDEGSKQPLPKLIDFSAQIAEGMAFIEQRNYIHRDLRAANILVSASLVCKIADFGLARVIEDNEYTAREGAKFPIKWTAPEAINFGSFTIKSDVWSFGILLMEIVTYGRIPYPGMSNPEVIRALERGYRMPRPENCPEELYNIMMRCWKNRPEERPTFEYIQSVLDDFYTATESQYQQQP
Pemphigus Ab inh = inhibitors of pemphigus antibody binding to DSG3, primary screen, biochemical, bead-based, flow cytometry, scFv-GFP. Desmoglein-3 (Homo sapiens), P32926. DSG3-coupled beads, scFv-anti-DSG3-GFP binding; hits give low values. binding (percent of control), % at 10 µM. 310,000 compounds, 0.48% hits. AID 588358, 2011;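 active = binding more than 3 SD below its plate's average and above zero; inconclusive = below that plate limit but binding exactly zero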;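 also: hits lower antibody fragment binding to DSG3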
pCIP destab = p/CIP-EGFP fusion destabilizers, primary screen, fluorescence, F442A cells | Q05BA5 | 16 h | decrease of EGFP signal, % at 10 µM | 290,000 compounds, 0.01% hits;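 active = EGFP signal decrease of at least 30% at 10 µM or well 3 SD below plate mean, unless failing retest; inactive = the rest, including hits failing retest or dose response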
Runt-SMMHC FRET = inhibitors of RUNX1 Runt–CBFb-SMMHC binding, primary screen, biochemical, FRET, Cerulean-Runt, Venus-CBFb-SMMHC, uHTS; Runt-related transcription factor 1 (Homo sapiens) + Core-binding factor subunit beta …; Cerulean-Runt/Venus-CBFb-SMMHC FRET ratio 530/480, 1 h; inhibition, % at 20 µM; 220,000 compounds, 0.74% hits; AID 1434, 2008;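 active = mean inhibition across duplicate retests at 20 µM reaching about 50%, limit read from the data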;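 also: 0% = DMSO wells and 100% = wells with excess untagged CBFb-SMMHC; inhibitors lower the FRET ratio by blocking Runt binding to CBFb-SMMHC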
Runt-CBFb FRET = inhibitors of RUNX1 Runt–CBFb binding, primary screen, biochemical, FRET, Cerulean-Runt, Venus-CBFb, uHTS; Runt-related transcription factor 1 (Homo sapiens) + Core-binding factor subunit beta …; inhibition, % at 20 µM; AID 1496, 2009; Cerulean-Runt/Venus-CBFb FRET ratio 530/480, 1 h; 220,000 compounds, 0.46% hits;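 active = inhibition over about 50% at 20 µM in the single-dose screen, limit read from the data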;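 also: 0% = DMSO wells and 100% = excess unlabeled CBFb competitor control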
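Buffer or medium: Tris pH 7.5 buffer with BSA. Assay system: Cerulean-labeled Runt domain protein. Amount: each fluorescent fusion protein 100 nM. Read-out basis: loss of energy transfer signal. Incubation: 1 h compound exposure, room temperature. Probe or stimulus: Venus-CBFb binding partner, 100 nM. Detection: FRET, excitation 422 nm, emission at 530 and 480 nm.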
RanGTP-Impb inh = inhibitors of RanGTP-importin-beta interaction, primary screen, biochemical, FRET, CFP-Ran, YFP-importin-beta, homogeneous | 300,000 compounds, 1.1% hits | cell-free CFP-Ran/YFP-importin-beta FRET ratio | inhibition, % (test concentration not listed);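 active = more than half of the replicate wells show a fall in the fluorescence ratio signal beyond about 16%, limit read from the data, passing the limit was not always enough; inconclusive = exactly half of the replicate wells pass the set limit; inactive = fewer than half of replicates pass the limit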;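 also: 0% = DMSO wells and 100% = Ran loaded with GDP instead of GTP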
Hck Nef conf = retest of Hck:Nef kinase inhibitor hits, confirmation, biochemical, Z-Lyte FRET, 384-well, p-Tyr peptide counterscreen; shares compounds with Hck-Nef inh; Recombinant Hck-YEEI:Nef, Z-Lyte FRET kinase assay; calls only at 10 µM; 1,300 compounds, 28% hits; AID 463188, 2010;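 active = average inhibition of at least 50%, with Z-scores no higher than 3 in both the phospho-tyrosine peptide and fluorescence counterscreens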
* marks the source's active call; other numbers are inactive results; i = inactive; ? = inconclusive; · = not tested or not shown; + = active, no number.

SMILES	Hck-Nef inh	Pemphigus Ab inh	pCIP destab	Runt-SMMHC FRET	Runt-CBFb FRET	RanGTP-Impb inh	Hck Nef conf
O=C(CCN1CCN(c2ccccc2)CC1)N/N=C/c1ccc(O)c(O)c1O	53*	80*	-8	4	14	-4	i
COc1ccc(C)cc1NC(=O)Nc1cnccn1	102*	90	2	4	0	0	+
O=c1[nH]c(O)c(/C=C2\C=Nc3ccccc32)[nH]1	60*	90	-11	-4	5	9	i
Cc1ccc(O)c(N=Cc2cc(Cc3ccccc3)cc([N+](=O)[O-])c2O)c1	62*	101	-15	-15	15	-1	i
Cc1cccc(N=c2oc3cc(O)ccc3cc2C(N)=O)c1	153*	·	-6	79*	10	-2	·
CN(CC(=O)O)S(=O)(=O)c1cccs1	-2	101	-4	-5	0	-1	·
CCCS/C(N)=N/N=C/c1cc(C)ccc1O	55*	102	-4	1	1	3	+
CCCCNc1cc(NC(C)=O)cc2cc(OC)c(OC)cc12	6	112	-6	0	4	21*	·
Cc1ccc(NC(=O)CCC(=O)N/N=C/c2coc3ccccc3c2=O)cc1	64*	103	2	-2	-4	?	+
CC1c2ccsc2CCN1S(=O)(=O)c1cccs1 (configuration not stated)	10	114	-11	-2	0	-1	·
Cc1ccc([C@H]2C[C@H](n3cc(C4CC4)nn3)[C@@H](O)CN2C(=O)C2CCCCC2)cc1	·	103	·	·	·	·	·
O=C(Cc1csc(N2CCOCC2)n1)N/N=C/c1ccc(O)c(O)c1O	66*	99	-28	26	46	3	i
CCSC1=N/C(=C\c2ccc(C(=O)O)cc2)C(=O)S1	8	95	-2	2	-1	-1	·
CCOc1cc(/C=C(/C#N)c2ccc(F)cc2)ccc1OCc1ccc(C(=O)O)o1	27	108	-26	-4	-1	-1	·
CC(C)N(Cc1ccccc1)C(=O)COC(=O)/C=C/c1cnc2ccccc2n1	23	115	4	-4	-4	-6	·
O=C(Cn1c2ccc(F)cc2c2nc3n(c(=O)c21)CCS3)Nc1ccc(Cl)cc1F	61*	111	-68	-6	-1	1	i
O=C(Oc1ccccc1Cl)c1ccccc1	·	101	·	·	·	·	·
O=C(CSc1nc2ccccc2n1CCc1ccccc1)c1ccc(O)c(O)c1	189*	72*	6	2	10	·	+
CSc1nnc(-c2cc(Br)ccc2N=Cc2c(C)[nH]n(-c3ccccc3)c2=O)c(=O)[nH]1	22	102	-14	-2	5	0	·
Oc1ccc2ccccc2c1/C=N/Nc1ccccc1	3	94	3	10	8	-4	·
O=C(O)CC1S/C(=N/N=C/c2ccc(-c3ccc(Cl)c([N+](=O)[O-])c3)o2)NC1=O (configuration not stated)	119*	108	-5	24	38	4	i
O=C(COc1ccccc1Cc1ccccc1)Nc1cccnc1	·	102	·	·	·	·	·
O=C(NC(=S)Nc1ccc(-c2nc3ncccc3o2)cc1)c1ccccc1F	52*	98	-3	-4	0	0	i
O=C(c1cc2cc(F)ccc2[nH]1)N1CCN(C(=O)c2ccco2)CC1	·	101	-5	·	·	-11	·
CC1(C)Cc2c(C#N)c(NCC3CCCO3)nc(-c3ccco3)c2CO1 (configuration not stated)	56*	103	-6	6	11	9	i
SMILES	Hck-Nef inh	Pemphigus Ab inh	pCIP destab	Runt-SMMHC FRET	Runt-CBFb FRET	RanGTP-Impb inh	Hck Nef conf
COc1ccc(C(=O)Nc2cccc(/C=C/c3nc4ccccc4c(=O)[nH]3)c2)cc1	56*	97	-2	2	-4	0	i
CCOc1ccc(C(=O)n2cc(C(=O)OC)c3ccccc32)cc1	·	104	3	·	·	-2	·
O=[N+]([O-])c1cc(Cc2ccccc2)cc(C=Nc2ccc(N3CCOCC3)cc2)c1O	31	124	-7	-25	-17	-4	·
COc1cc2c(cc1NC(=O)Nc1ccc(F)cc1)oc1ccccc12	2	97	4	5	-1	4	·
CCOC(=O)N1CCC(NC(=O)c2ccc3nc4ccccc4c(=O)n3c2)CC1	3	·	-20	18	5	?	·
N#Cc1ccc(N2C(=O)[C@@H]3C(C(=O)c4cnccn4)=NN[C@@H]3C2=O)cc1	-6	109	-4	-8	0	3	·
CCC1C(=O)C[C@H]2CCN3C(=O)CCCC1C23 (some centres not stated)	·	93	·	·	·	·	·
COc1ccc(NC(=O)CN(c2ccc(C)cc2)S(=O)(=O)c2c(C)nn(C)c2C)cc1	·	105	9	·	·	2	·
CCN(CC)c1nc2ccccc2nc1-n1nc(C)cc1C	103*	95	-27	18	7	?	i
COc1ccc(NC(=O)c2cc3c(=O)n(C)c4ccccc4c3n2C)cc1Cl	61*	102	-1	2	-3	2	i
O=C(N/N=C/c1ccc(O)cc1)Nc1cccc2nsnc12	53*	·	-40	3	-11	5	i
Nc1c(C(=O)NCc2ccco2)c2nc3ccccc3nc2n1CCc1ccc(F)cc1	36	·	-9	21	3	58*	·
COc1ccc(OCC(=O)Nc2cc(OC)ccc2N2CCCCC2)cc1	·	97	3	·	·	-2	·
Cc1cc(O)c(-c2cc(C(=O)Nc3sc4c(c3C(=O)NCc3ccco3)CCC4)[nH]n2)cc1C	59*	81	-6	-8	-10	?	i
CCCCn1nc(NC(=O)CC)c2cc3cc(OC)ccc3nc21	·	99	-17	·	·	65*	·
CCC(c1nnnn1Cc1ccc(OC)cc1)N1CCN(c2ccc(OC)cc2)CC1 (configuration not stated)	62*	104	2	-4	4	-2	i
CCN(CC)CCNC(=O)c1ccc(NC(=O)c2ccccc2-c2ccc(C(F)(F)F)cc2)cc1	·	103	5	·	·	0	·
Cc1ccc(SCC(=O)N2CCN(S(=O)(=O)c3cccs3)CC2)cc1	·	127	·	·	·	·	·
Cc1ccc(NS(=O)(=O)c2ccc(C(=O)N3CCN(c4ccccn4)CC3)cc2)cc1	80*	·	-16	-8	-2	-3	i
